# PubChem BioAssay AID504383 (The Scripps Research Institute Molecular Screening Center, 2011)
# Out of some 2,500 compounds screened, about 1,200 (48%) were called active.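 The calls were made as follows: active = mean activation above the low control average plus 3 SD, as set in the primary screen (cut at about 12% in these data); inactive = the rest.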 The set was probably picked from earlier hits. The list shows a part of the results.
# Molecular target: Troponin I, cardiac muscle (Homo sapiens) + Troponin T, cardiac muscle (Homo sapiens) + Troponin C, slow skeletal and cardiac muscles (Homo sapiens) (UniProt P19429+P45379+P63316)
# Test: cardiac RTF calcium sensitivity activators, confirmation, biochemical, IANBD-TnC fluorescence, triplicate (AID 504383);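 also: 0% = DMSO at 0.472 mM calcium and 100% = DMSO at 2.9 mM calcium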
# Settings: IANBD-labeled cardiac RTF, Ca2+ sensitivity fluorescence; at 7.2 µM; stronger effect = higher value; scaled from EC20 to saturating calcium; tested at EC20 calcium, 0.472 mM
# Summary of the method: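 Assay system: labelled regulated thin filaments / Timing: 15 min at 25 °C / Detection: fluorescence intensity of labelled filaments / Measure: fluorescence gain scaled between EC20 and EC100 calcium controls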
row,Structure (SMILES),activation
1,COc1ccc(C(=O)OC/C(O)=C(\C#N)c2nc3ccccc3[nH]2)cc1S(=O)(=O)N1CCOCC1,-0.63% (inactive)
2,O=C1c2ccccc2C(=O)N1CC1=NCCc2ccccc21,11.2% (inactive)
3,Cc1ccc(NC(=O)c2cc(C(=O)c3cc(Cl)ccc3O)cn(-c3ccc(C)cc3)c2=O)cc1,15.1% (active)
4,Cc1cc(=O)oc2cc(OCC(=O)OCC(=O)NC(C)C)ccc12,14.7% (active)
5,CCn1nnnc1SCC(=O)N1CCCc2ccccc21,10.8% (inactive)
6,COc1ccccc1NS(=O)(=O)c1cc([N+](=O)[O-])ccc1N/N=C/c1c(C)[nH]c2ccccc12,27.9% (active)
7,COC(=O)c1cc(NC(=O)c2ccccc2)c(=O)oc1/C=C/Nc1ccc(Oc2ccccc2)cc1,47.1% (active)
8,Cc1nc2c(C#N)cnn2c2c1CCN(Cc1ccccc1)N2C,389% (active)
9,O=C1/C(=C\c2c(NCCOCCO)nc3ccccn3c2=O)SC(=S)N1Cc1ccco1,92.6% (active)
10,O=C(O)c1ccccc1-c1ccc(/C=C2\SC(=O)N(c3ccccc3)C2=O)o1,9.01% (inactive)
11,O=C1c2ccccc2-c2onc3ccc(Oc4ccccc4)c1c23,7.69% (inactive)
12,COc1cccc(/C=N/Nc2nnc3c(n2)[nH]c2ccccc23)c1OC,13.1% (active)
13,CC1CN(c2ccc(NS(=O)(=O)c3ccccc3)cc2C(=O)O)CC(C)O1 (stereo unspecified),98.7% (active)
14,CC(CCc1ccc(O)cc1)NCCC(c1ccccc1)c1ccccc1 (stereo unspecified),48.6% (active)
15,CCN(CC)C(=O)c1ccc(/C=C/c2c[nH]c3ccccc23)[n+](C)c1,11.1% (inactive)
16,CCCNC(=S)N1CCC(NC(=O)C23CC4CC(CC(C4)C2)C3)CC1,8.77% (inactive)
17,CCCCC1OC23CCCCC2C(C#N)(C(=N)O3)C1(C#N)C#N (stereo unspecified),10.2% (inactive)
18,CCc1ccc(C(C)NC(=O)c2ncn[nH]2)cc1 (stereo unspecified),17.2% (active)
19,COc1ccc(NC(=O)CS(=O)(=O)c2cccc(Cl)c2)cc1,6.14% (inactive)
20,CC[C@@]1(O)C(=O)OCc2c1cc1n(c2=O)Cc2cc3c(CN(C)C)c(O)ccc3nc2-1,22.4% (active)
21,CCOc1ccc(Cn2nnc(C(=O)NCCc3ccccc3)c2N)cc1,821% (active)
22,O=C(N/N=C/c1sc2ccccc2c1O)c1ccccc1,66.7% (active)
23,CN(C)c1ccc(/C=C/c2nc3ccccc3c(=O)[nH]2)cc1,9.5% (inactive)

row,Structure (SMILES),activation
1,Nc1ccc2c(c1)C/C(=C/c1ccco1)C2=O,22% (active)
2,COc1cc(/C=C(\C#N)c2nc3ccccc3[nH]2)ccc1O,6.21% (inactive)
3,Nc1ccc(CCNc2ncnc3c2ncn3[C@@H]2O[C@H](CO)[C@@H](O)[C@H]2O)cc1,7.47% (inactive)
4,Cc1ccc2nc3nc(NCC4CCCO4)c(C(=O)NC4CCCC4)cc3c(=O)n2c1 (stereo unspecified),12.9% (active)
5,c1ccc2c(c1)CN1CCCC1=N2,3.94% (inactive)
6,Cc1ccc(Cl)c(NC(=O)CN(C)CC(=O)Nc2ccc(F)c(F)c2F)c1Cl,2.04% (inactive)
7,COCCN=c1scc(-c2cc(OC)c(OC)c(OC)c2)n1/N=C/c1c(C)[nH]c2ccccc12,72.2% (active)
8,COC(=O)CCCNC(=O)CCc1nnc(-c2ccc(-c3ccccc3)cc2)o1,10.8% (inactive)
9,CCOC(=O)c1cc(-c2ccc(F)cc2)n(CCC(=O)NC2CCN(Cc3ccccc3)CC2)c1C,10.5% (inactive)
10,Clc1cccc(C[n+]2cc(-c3ccccc3)n3c2CCC3)c1,4.21% (inactive)
11,CC(=O)Nc1ccc(S(=O)(=O)Nc2nc3ccccc3nc2Nc2ccc(N)cc2)cc1,5.97% (inactive)
12,C=CCn1c(=O)/c(=C/c2cc(OC)c(OC)c(OC)c2)s/c1=C(/C#N)c1nc2ccccc2n1C,8.61% (inactive)
13,N#Cc1ccc(S(=O)(=O)NC2CCCCNC2=O)cc1 (stereo unspecified),93.6% (active)
14,O=C(Cn1c(C(F)(F)F)nc2ccccc21)NCCN1CCCC1,-3.29% (inactive)
15,CN(C)c1ccc(/C=C2\SC(N3CCCCC3)=NC2=O)cc1,1160% (active)
16,c1ccc(-n2ncc(-c3nn[nH]n3)n2)cc1,163% (active)
17,NC(=O)CC[C@@H]1NC(=O)[C@H](Cc2ccc(O)cc2)NC(=O)c2cc([N+](=O)[O-])cc(F)c2OCC[C@@H](C(N)=O)NC1=O,0.64% (inactive)
18,COc1ccc(/C=C/C(=O)c2nc3ccccc3n2CC(=O)c2ccc(OC)cc2)cc1,-1.84% (inactive)
19,C/C(=N/NC(=O)CNC(=O)Cc1ccccc1)c1ccco1,5.62% (inactive)
20,CCN(C(=O)c1cc2ccccc2oc1=O)c1ccccc1,8.22% (inactive)
21,O=c1[nH]c2ccc(N=Cc3c(O)ccc4cc(Br)ccc34)cc2[nH]1,0.37% (inactive)
22,O=C(COC(=O)C1(c2ccccc2F)CCCC1)Nc1ncc(C(F)(F)F)cc1Cl,4.8% (inactive)
23,COc1ccc(OC)c(-n2nnnc2SCC(=O)NCCc2ccccc2)c1,12.5% (active)
